A selection: hits, their analogues and other compounds. The true share with any hit is near 1.8%.
TbMetRS inhib: Trypanosoma brucei MetRS inhibition; purified T. brucei MetRS, ATP depletion, Kinase-Glo luminescence; inhibition, % at 11.9 µM; actives 0.4% (n = 360,000); AID 624268;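 active means inhibition above a per-plate cutoff of the control wells' mean inhibition plus 3 SD, cut at about 5.5% in these data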;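 further: 0% = DMSO wells median and 100% = median of wells with control inhibitor compound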
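Material – parasite MetRS enzyme · Medium – HEPES-MgCl2-KCl buffer plus DTT, spermine, BSA, pyrophosphatase · Reagent – ATP, methionine and E. coli bulk tRNA substrates · Times – 15 min enzyme-compound preincubation, 2 h reaction, 10 min detection, 25 °C · Measured by – luminescence of leftover ATP · Evaluation – percent inhibition relative to median high and low control wells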
PREPL inhibitor: human PREPL enzyme inhibition. actives 0.68% (n = 320,000). inhibition, % at 5.96 µM. recombinant PREPL, fluorescence polarization activity-based probe;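 further: 0% = enzyme with DMSO and 100% = wells lacking enzyme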
E coli Lon inh: inhibits E. coli Lon protease | actives 0.42% (n = 360,000) | P0A9M0 | inhibition, % at 7.94 µM | AID 602123 | purified E. coli Lon protease, fluorescence polarization; in the data active means inhibition above about 13%, passing the limit was not always enough;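 further: 0% = enzyme with probe and DMSO and 100% = no enzyme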
Target sequence (P0A9M0 whole entry, looked up): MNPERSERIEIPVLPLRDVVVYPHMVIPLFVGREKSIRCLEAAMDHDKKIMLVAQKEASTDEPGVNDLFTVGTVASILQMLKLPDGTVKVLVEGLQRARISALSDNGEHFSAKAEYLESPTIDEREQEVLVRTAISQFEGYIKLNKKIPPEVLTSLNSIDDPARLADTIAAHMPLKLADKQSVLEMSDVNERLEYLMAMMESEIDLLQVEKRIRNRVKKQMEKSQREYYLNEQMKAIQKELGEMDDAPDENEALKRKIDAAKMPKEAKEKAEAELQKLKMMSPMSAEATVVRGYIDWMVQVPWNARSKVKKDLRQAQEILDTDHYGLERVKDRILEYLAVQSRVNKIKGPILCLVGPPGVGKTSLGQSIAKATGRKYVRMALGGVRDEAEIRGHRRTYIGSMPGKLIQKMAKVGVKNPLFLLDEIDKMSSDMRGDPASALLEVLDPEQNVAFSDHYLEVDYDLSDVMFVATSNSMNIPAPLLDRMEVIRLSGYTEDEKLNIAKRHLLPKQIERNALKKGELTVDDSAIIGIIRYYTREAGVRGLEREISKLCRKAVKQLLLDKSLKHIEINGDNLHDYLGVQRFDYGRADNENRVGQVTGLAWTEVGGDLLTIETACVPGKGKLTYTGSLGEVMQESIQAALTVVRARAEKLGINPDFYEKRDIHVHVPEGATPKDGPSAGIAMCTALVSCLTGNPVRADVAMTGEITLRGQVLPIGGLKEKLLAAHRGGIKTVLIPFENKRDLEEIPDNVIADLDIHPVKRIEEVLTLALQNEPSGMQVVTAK
iPSC survival up: hiPSC single-cell survival enhancement; actives 0.044% (n = 360,000); survival enhancement, % at 20 µM; ATPlite luminescence; 100% = ROCK inhibitor wells, 0% = DMSO; AID 602274; in the data active means survival enhancement above about 18%;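 further: cells exposed to compounds for 16 hours before the ATP read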
MT1-MMP act inh: blocks activation of human MT1-MMP | actives 0.061% (n = 360,000) | AID 651647 | GFP/RFP ratio change, % at 20 µM | HT1080 RFP-PRO-GFP cells, GFP/RFP ratio fluorescence, overnight; percent of plate control window, DMSO zero;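 active means GFP/RFP ratio change of at least 30% with cell ATP level not reduced by more than half and red fluorescence within 50% of control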
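Read-out: GFP/RFP fluorescence ratio; Test system: RFP-PRO-GFP reporter HT1080 cells; Compound dosing: single-point 20 µM compound, 1% DMSO; Times: overnight compound exposure at 37 °C.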
SKN-1 block: inhibitors of C. elegans SKN-1. actives 0.49% (n = 360,000). C. elegans VP596 Pgst-4::GFP/RFP ratio, acrylamide-induced, 24 h. AID 624304. inhibition, % at 21.8 µM;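 active means interference check ratio from 0.5 to 1.5 plus GFP to RFP signal ratio inhibition reaching or exceeding a fixed threshold, cut at about 30% in these data, passing the limit was not always enough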
PREPL confirm: confirmation of human PREPL enzyme inhibitors | recombinant PREPL, fluorescence polarization activity probe | actives 67% (n = 2,000) | inhibition, % at 5.96 µM | shares compounds with PREPL inhibitor;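 further: 0% = protein with DMSO and 100% = wells lacking protein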
Active calls of the source: *; . = not tested or not shown. Unless noted, no stated cut-off is given here; in the data, active means inhibition above about 43%; inactive means the rest.

SMILES	TbMetRS inhib	PREPL inhibitor	E coli Lon inh	iPSC survival up	MT1-MMP act inh	SKN-1 block	PREPL confirm
CC(=O)c1ccc(N(CC(=O)NC2CCCC2)C(=O)CNC(=O)c2cccs2)cc1	0	15	-2	0	-2	-7	.
COc1nccc(-c2ccc(F)cc2)c1C#N	0	-5	-10	1	2	21	.
COc1cc(/C=N\NC(=O)c2ccc(-c3ccccc3)cc2)cc(Br)c1O	-1	43*	4	3	16	-2	41
CCOc1ccc2nc3cc(NCc4ccc(OC)cc4)ccc3c(N)c2c1	0	102*	-25	-1	-144	12	79*
CCN(CC)CCNc1cccc2sc3ccccc3c(=O)c12	0	.	-11	-3	-9	1	.
Cn1c(CNc2ccc(Cl)cc2)nc2ccccc21	1	16	-5	-1	4	0	.
CCCCCCCC[n+]1cccc(C(=O)N(CC)CC)c1	0	1	-2	-1	0	-9	.
Nc1ccc(C(=O)C(=O)c2ccc(N)cc2)cc1	0	0	-7	0	-3	15	.
CCCCNc1c(-c2ccc(SC(C)CC)cc2)nc2cnccn12 (centres undefined)	0	59*	-5	2	-44	13	55*
COc1ccc2cc1Oc1ccc(cc1)CC1c3c(cc(OC)c4c3Oc3cc5c(cc3O4)CCNC5C2)CCN1C (centres undefined)	0	51*	-5	-6	-19	15	52*
COc1ccc(C2NC(=O)NC(C)=C2C(=O)OC2CCC(C)CC2)cc1 (centres undefined)	0	.	-6	0	-1	-6	.
CC(C)(C)[C@@H]1COC(=O)[C@@H](Cc2ccc(F)cc2)C/C=C\C[C@H](CC(=O)N(CCO)Cc2ccccc2)C(=O)N1	0	56*	-4	2	0	-11	46*
c1ccc(N2CCN(c3nc(NCc4ccco4)c4ccccc4n3)CC2)cc1	-1	56*	12	3	2	13	56*
CCC(=O)c1ccc2c(c1)N(CCCN(C)C)c1ccccc1S2	0	64*	6	-4	-4	1	55*
COc1ccc(C(=O)c2coc3ccc(O)c(CN4CCCCC4)c23)cc1	-1	57*	-10	-3	-2	5	59*
CCn1nc(NC(=O)COC)c2cc3cccc(C)c3nc21	-1	-1	0	1	-1	-9	.
CCN1C(N(C)CCc2c[nH]c3ccccc23)=N[C@@H](c2cccc(C(F)(F)F)c2)C(C(=O)OC)=C1C	0	56*	-2	-6	-4	18	42
CN1c2ccsc2/C(=N/Nc2ccccc2)CS1(=O)=O	0	48*	-7	-1	-2	9	27
Cc1cc(C)n(-c2nc(C)nc3sc4c(c23)CCC(C)C4)n1 (centres undefined)	-1	-3	-5	-1	-10	12	.
COc1ccc(C2CC(c3cccc(OC)c3)n3nc(N)nc3N2)cc1 (centres undefined)	-1	46*	-3	-1	-2	-9	52*
CC(=O)c1cc2cccc(OC3(C)CCN(Cc4ccc5ccccc5c4)C3)c2o1 (centres undefined)	0	.	-5	-2	-2	1	.
COC(C/C=C/C(=O)[C@H](C)OCc1ccccc1)OC	0	3	-8	-4	-5	-7	.
CCC(CO)Oc1cc(NCc2cccc(Cl)c2)c2ncn(C(C)C)c2c1 (centres undefined)	1	57*	-4	-2	-12	6	38
C#CCOCCOCCOCCNc1nc(N2CCN(C(=O)CCCCCCCCCCNC(=O)[C@H](CCCCN)n3cc(C)nn3)CC2)nc(N2CCN(C(=O)CCCCCCCCCCNC(=O)[C@H](CCCN=C(N)N)n3cc(C[C@@H](C)CC)nn3)CC2)n1	.	47*	.	.	.	.	56*
Cc1oc(/N=C/c2ccccc2O)c(C#N)c1C	0	-2	6	2	-1	2	.
SMILES	TbMetRS inhib	PREPL inhibitor	E coli Lon inh	iPSC survival up	MT1-MMP act inh	SKN-1 block	PREPL confirm
O=C(CN1C(=O)NC2(CCCC2)C1=O)Nc1nc2c(F)cc(F)cc2s1	0	19	-3	0	-3	5	.
CN(Cc1ccco1)c1ncnc2ccc(-c3ccccc3Cl)cc12	0	45*	-6	2	1	0	20
Oc1ccc(C2C=C(c3ccc(F)cc3)Nc3ncnn32)cc1 (centres undefined)	0	.	14	0	-5	9	.
CCCCN1C(=O)C(CC(=O)NCC2CCCCC2)CC(C(=O)N(CC)CC)=C1C (centres undefined)	0	.	-11	3	-1	2	.
CSc1ccc(C=NNc2ccc(S(=O)(=O)Nc3ccccc3C(=O)O)cc2[N+](=O)[O-])cc1	0	43	2	-2	26	12	.
CCOC(=O)C1(C)/C(=N/Nc2cccc(Cl)c2)C(=O)C(=O)N1c1ccccc1 (centres undefined)	0	0	-3	-1	2	21	.
CC[C@@H](C)[C@@H]1CN([C@@H](CN2CCC[C@H]2CN2C(N)=NC[C@H]2CC(C)C)C(C)C)C(=N)N1CCCC1CCCC1	0	36	-4	0	0	-11	.
Clc1ccc(-c2cn3ccccc3n2)cc1	-3	-3	-2	0	3	16	.
NNc1ncnc2sc3c(c12)CCC3	0	44*	-9	8	-2	6	22
COC12CC(=O)C(C(C)=O)=C(O)C1(C)c1c(O)c(C)c(O)c(C(C)=O)c1O2 (centres undefined)	-1	.	-32	0	3	-1	.
CN(CC(=O)N1CCN(Cc2ccccc2)CC1)C(=O)Cc1ccc(Cl)c(Cl)c1	0	46*	-9	-1	5	-7	43
O=c1cc(-c2ccc(O)c(O)c2)oc2cc(O[C@@H]3O[C@H](CO)[C@@H](O)[C@H](O)[C@H]3O)cc(O)c12	0	73*	1	1	-60	-7	60*
CCOC(=O)c1oc2cc(O)ccc2c(=O)c1-c1ccccc1OC	-1	14	4	-3	4	-3	.
CCN(CC)CCCC(C)NC(=O)c1c(NC(=O)c2ccccc2)sc2c1CCCC2 (centres undefined)	0	46*	6	2	-7	16	40
COC(=O)/C(C#N)=C/c1c(N2CCCCCC2)nc2c(C)cccn2c1=O	-1	.	-1	-1	-2	10	.
O=C1c2ccccc2-c2onc3c(N4CCN(CCO)CC4)cc(N4CCN(C(=O)c5ccco5)CC4)c1c23	0	45*	4	0	2	54	56*

Compound activity as filed in PubChem.
